The structures appear in SMILES notation.

The nature of data set [1]: Partition coefficient of the compound. It is filed as ADME. To be noted: octanol/water.
In data set [2] the test system is V79. The data set can be described thus: In vitro radiosensitizing activity against V-79 hypoxic cells was determined in the presence of the sensitizer under nitrogen at a concentration of 1.0 mM. It is filed as functional, Cricetulus griseus. In a few lines: (§1)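 Asynchronous monolayer V-79 Chinese hamster cells from exponential cultures, plated in dishes and made hypoxic by purging sealed containers with 95% nitrogen/5% CO2. Drug exposure was 1 h at 37 °C under hypoxia, followed by cobalt-60 irradiation (~240 rad/min, 400–2700 rad). Colonies were grown 6 days at 37 °C, then fixed in ethanol, stained with methylene blue and counted. SER = D0 of hypoxic controls / D0 of drug-treated hypoxic cells.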

Data set [3] has as its system V79. Briefly: In vitro radiosensitizing activity against V-79 hypoxic cells was determined in the presence of the sensitizer under nitrogen at a concentration of 0.5 mM. It is filed as functional, Cricetulus griseus. The essentials: as §1
For data set [4], the system named is V79. Briefly: In vitro radiosensitizing activity against V-79 hypoxic cells was determined in the presence of the sensitizer under nitrogen at a concentration of 0.25 mM. Format: functional, Cricetulus griseus. In a few lines: as §1
The subject of data set [5] is V79. The data set can be described thus: In vitro radiosensitizing activity against V-79 hypoxic cells was determined in the presence of the sensitizer under nitrogen at a concentration of 0.05 mM. It is filed as functional, Cricetulus griseus. The essentials:
as §1

Data set [6] relates to V79. Briefly: In vitro radiosensitizing activity against V-79 Hypoxic cells was determined in the presence of the sensitizer under nitrogen at a concentration of 0.1 mM. It is filed as functional, Cricetulus griseus. The essentials: as §1

`O=[N+]([O-])c1nccn1C1OC(CO)C(O)C(O)C1O` (stereo not drawn) returned a Partition coefficient in data set [1] of 0.04. In addition, the SER in data set [2] was determined as 1.
Compound `O=[N+]([O-])c1nccn1C1SC(CO)C(O)C(O)C1O` (stereo not drawn) yielded a Partition coefficient in data set [1] of 0.22. For the same compound, the SER in data set [3] worked out at 1.4; in data set [2], 1.7; in data set [4], 1.2.
For `COC(=O)C1(n2ccnc2[N+](=O)[O-])CC(OC(C)=O)C(NC(C)=O)C(C(OC(C)=O)C(COC(C)=O)OC(C)=O)O1` (stereo not drawn) the same measures were 2.56, 1.4, 1.6 and 1.2.
`CC(=O)OCC1SC(n2ccnc2[N+](=O)[O-])C(OC(C)=O)C(OC(C)=O)C1OC(C)=O` (stereo not drawn) yielded a Partition coefficient in data set [1] of 4.22. The SER in data set [5] is listed as 1.1.
On to `O=C(OC[C@H]1O[C@@H](n2ccnc2[N+](=O)[O-])[C@H](OC(=O)c2ccccc2)[C@@H]1OC(=O)c1ccccc1)c1ccccc1`, for which the Partition coefficient in data set [1] was 15.66. The SER in data set [2] (in the assay text read “0.01 mM” for “1.0 mM”) is listed as 1.
In the case of `CC(=O)OCC1OC(n2ccnc2[N+](=O)[O-])C(OC(C)=O)C(OC(C)=O)C1OC(C)=O` (stereo not drawn), the Partition coefficient in data set [1] came out at 3.31. Also, in data set [6], the SER stood at 1.2.
On to `O=[N+]([O-])c1nccn1C1O[C@H](CO)[C@@H](O)[C@H]1O` (stereo partly drawn), for which the Partition coefficient in data set [1] worked out at 0.07. In data set [3], the SER is given as 1.4.

For the origin of these results see ChEMBL document CHEMBL1122141, “Potential radiosensitizing agents. 4. 2-Nitroimidazole nucleosides” (J Med Chem, 1982).
